# Screens as filed in PubChem.
# The list is not random: actives were taken first. Their share in the collection is about 5.7%.
# Mdm2 MdmX PPI: inhibitors of human Mdm2/MdmX interaction; O15151+Q00987; SaOS-2 split-luciferase Mdm2/MdmX complementation, luminescence; inhibition, % at 8 µM; 3% of 330,000 active;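 active = inhibition of at least 50% at 8 µM in the primary screen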
# Target sequence (O15151 whole entry, looked up): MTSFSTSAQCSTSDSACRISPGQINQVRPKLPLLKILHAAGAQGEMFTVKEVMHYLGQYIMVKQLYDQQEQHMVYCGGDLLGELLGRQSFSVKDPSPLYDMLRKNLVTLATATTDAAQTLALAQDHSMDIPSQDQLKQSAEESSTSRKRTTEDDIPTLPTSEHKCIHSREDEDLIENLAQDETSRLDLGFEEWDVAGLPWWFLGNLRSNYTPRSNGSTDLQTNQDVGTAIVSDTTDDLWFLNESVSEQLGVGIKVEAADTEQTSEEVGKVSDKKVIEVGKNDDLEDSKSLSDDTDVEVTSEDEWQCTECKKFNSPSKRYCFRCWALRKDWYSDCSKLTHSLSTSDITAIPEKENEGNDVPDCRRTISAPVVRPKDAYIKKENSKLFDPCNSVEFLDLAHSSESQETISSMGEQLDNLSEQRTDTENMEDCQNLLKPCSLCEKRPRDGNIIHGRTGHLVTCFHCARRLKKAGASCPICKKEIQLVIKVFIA
# Target sequence (Q00987 whole entry, looked up): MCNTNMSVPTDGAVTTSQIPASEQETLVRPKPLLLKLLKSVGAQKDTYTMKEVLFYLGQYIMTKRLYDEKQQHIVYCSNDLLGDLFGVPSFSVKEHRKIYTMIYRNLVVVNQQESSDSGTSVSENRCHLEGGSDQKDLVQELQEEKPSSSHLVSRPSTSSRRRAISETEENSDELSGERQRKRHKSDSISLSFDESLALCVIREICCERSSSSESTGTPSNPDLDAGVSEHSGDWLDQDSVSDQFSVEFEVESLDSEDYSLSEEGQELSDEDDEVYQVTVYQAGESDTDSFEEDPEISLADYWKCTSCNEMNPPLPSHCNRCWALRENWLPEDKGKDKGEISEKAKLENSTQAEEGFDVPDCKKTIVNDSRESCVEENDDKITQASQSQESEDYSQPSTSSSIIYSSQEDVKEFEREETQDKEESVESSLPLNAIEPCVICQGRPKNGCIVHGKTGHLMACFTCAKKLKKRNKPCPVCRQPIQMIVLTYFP
# Calb FLC: C. albicans growth modulation with fluconazole | C. albicans CaCi-2 (fluconazole-resistant clinical isolate) + fluconazole, Alamar Blue growth, 48 h | growth inhibition, % (no concentration beside the values) | 0.57% of 300,000 active | AID 1979;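 active = growth inhibition above about 58% in most replicates, limit read from the data, passing the limit was not always enough; inconclusive = exactly half the replicates above a set limit; inactive = most replicates below a set limit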;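 note: all wells also contain fluconazole at 8 µg/ml as a sub-toxic cotreatment; 0% = median of DMSO wells and 100% = median of geldanamycin control wells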
# CSC inhib: blocks cancer stem cells. cancer stem cell-like cells viability, luminescence. inhibition, % at 7.5 µM. 1.1% of 300,000 active; in the data active = inhibition above about 75%; inconclusive = no clear call, values can overlap the other calls; tested in HMLE shEcad cells
# SKKanGAS inh: SKKanGAS growth inhibition; AID 1662; 1.3% of 300,000 active; inhibition, % at 7.5 µM; S. pyogenes SKKanGAS, kanamycin growth, BacTiter-Glo, 6 h;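 active = mean replicate score, as percent of positive control median, at least 50; inconclusive = mean below 50 but one replicate at or above 50; inactive = mean and every replicate below 50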;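 note: strain carries kanamycin resistance gene driven by streptokinase promoter and grows in 40 µg/ml kanamycin; loss of luminescence reflects streptokinase promoter inhibition or plain growth inhibition; 0% = median of DMSO wells and 100% = positive control at its reference dose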
# T cruzi repl: blocks replication of Trypanosoma cruzi. T. cruzi beta-gal in NIH3T3, luminescence, 90 h. 1.4% of 300,000 active. inhibition, % (test concentration not listed);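 active = mean inhibition across valid replicates above about 55%, limit read from the data; inconclusive = mean below that limit but half or more replicates reach it; inactive = mean below it, under half of replicates reach it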;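 note: signal also drops with host cell toxicity which is not excluded here; 0% = plate median of DMSO wells and 100% = zero luminescence signal; higher percent means less beta-gal luminescence so fewer parasites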
#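 Test system: β-gal T. cruzi (Tulahuen C4) inside NIH/3T3 cells / Quantity: 5,000 cells/well / Measured by: luminescence from GalScreen with 0.05% NP40, read after 60 min / Medium: DMEM plus 2% FBS / Measure: parasite load inhibition, % / Reagent: Tulahuen C4 trypomastigotes, 5000/well / Schedule: co-culture of at least 90 h after 3 h attachment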
# Beta cell apopt: blocks beta cell apoptosis. INS-1E cytokine-induced death, ATP luminescence, 48 h; percent of positive-control rescue, neutral wells zero. protection from apoptosis, % (concentration not given with the values). 0.8% of 300,000 active. AID 435005;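 active = Every replicate reaches about 75%, or at least half do and their mean reaches it too, limit read from the data; inconclusive = At least half of replicates reach the limit but their mean does not; inactive = Under half of replicates reach the limit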;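 note: 0% = cytokine-treated negative control wells and 100% = positive control rescue; higher means more ATP so stronger rescue from cytokine killing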
# Starred values were filed as active, the others as inactive; u = inconclusive; x = no result given.
SMILES,Mdm2 MdmX PPI,Calb FLC,CSC inhib,SKKanGAS inh,T cruzi repl,Beta cell apopt
CCCN=C1N(CC)C[C@@H]2[C@@H]3C(=O)N(C)C(=O)[C@@H]3[C@](CC)(C(=O)OC)N12,22.4,x,x,x,x,x
COc1ccc(CCC(=O)NC2CCC(C)CC2)cc1 (stereo not given),-3.2,-1.3,-14.3,1.3,-12.6,0.5
CCOc1cc(/C=C(\C#N)C(=O)NCC2CCCO2)ccc1O (stereo not given),-28.2,9.2,-9.3,-8.5,-5.7,-4.1
COc1cccc(-c2nc(CS(=O)(=O)CC(=O)N3CCOCC3)c(C)o2)c1,2.9,2.5,-2.2,11.1,-10.0,-3.7
CCCCCCCCC(=O)N/N=C(\C)c1ccco1,-15.2,8.3,10.0,2.0,-7.7,-1.5
Cc1cc(C)c2nc(N3CCCC(C(=O)N4CCN(c5ncccn5)CC4)C3)sc2c1 (stereo not given),27.7,11.8,75.4*,12.6,11.4,13.2
CCC1=NN(C(=O)c2ccc(C)cc2)C(O)(c2ccc(Br)cc2)C1 (stereo not given),6.3,-17.7,x,-3.5,-11.4,x
CN(CCOc1ccc(Cl)cc1)C(=O)c1cc(S(=O)(=O)N2CCOCC2)ccc1N1CCCC1,5.2,x,x,x,x,6.5
Cc1ccc(C)c(N(CC(=O)Nc2ccc(-c3nc4ccc(C)cc4s3)cc2)S(C)(=O)=O)c1,4.5,2.2,70.1,17.1,65.4*,1.1
CCC1Oc2ccc(C)cc2N(CC(=O)N(Cc2cccnc2)Cc2ccc(C)o2)C1=O (stereo not given),-18.4,5.3,-11.0,10.6,57.1*,9.9
CCOC(=O)c1sc(-c2ccccc2)cc1NC(=O)Nc1ccccc1,x,1.4,66.0,26.8,55.1*,-0.9
CSc1nc(N)nc2c1ncn2CC(=O)N1CCN(Cc2c(C)cc(C)cc2C)CC1,43.0,x,x,x,x,100.4*
O=C(NC1CCN(Cc2ccccc2)CC1)c1cn(-c2ccccc2)nc1-c1cccnc1,13.7,5.0,-5.9,-3.8,8.8,5.1
COc1ccc(Cc2nc3ccc(C(=O)NCc4cc(C)no4)cc3o2)cc1,-52.1,6.4,-10.1,-3.4,-6.8,-0.1
CCOC(=O)c1[nH]c2ccc(C)cc2c1N,-73.6,64.9,-15.5,9.5,0.4,-4.3
Cc1ccc(C(=O)CSc2nnc3n2CCCCC3)s1,-0.2,x,-10.7,x,x,-2.8
NC(=O)c1c(NC(=O)c2ccncc2)sc2c1CCCC2,2.3,73.2*,x,-25.6,25.4,-1.3
CC1CN(C(=O)c2ccc(NS(=O)(=O)c3cccc(Cl)c3)cc2)CC(C)O1 (stereo not given),-9.6,-1.8,x,-0.3,-7.5,x
C=CCc1cc(Cl)ccc1OCCCn1ccnc1,13.6,-16.8,2.8,29.6,56.9*,3.0
CCc1nnc(NC(=O)CN2C(=O)CCC2=O)s1,19.3,-1.4,x,1.7,4.6,5.4
O=C(COc1cccc2cccnc12)N/N=C/c1ccccc1O,40.2,-3.5,16.8,99.1*,4.5,2.4
CN1/C(=C\P(=O)(N(C)C)N(C)C)C(C)(C)c2ccccc21,4.6,32.1,0.5,-2.1,62.2*,87.0*
C=CCOC(=O)C(C#N)c1nc2ccccc2nc1N1CCN(c2ccccc2OCC)CC1 (stereo not given),12.4,2.1,8.1,4.6,28.9,4.8
CCCC[n+]1ccn(C2=C([O-])c3ccccc3C(=O)/C2=N\S(=O)(=O)c2ccc(Cl)cc2)c1,33.9,-0.7,27.1,61.0*,10.5,114.1*
O=C(NCc1cccnc1)/C(=C\c1ccc(-c2cccc(Cl)c2)o1)S(=O)(=O)c1ccccc1,x,0.4,101.5*,-6.3,36.2,103.8*
SMILES,Mdm2 MdmX PPI,Calb FLC,CSC inhib,SKKanGAS inh,T cruzi repl,Beta cell apopt
O=C(CSc1nnc(-c2ccco2)n1Cc1ccccc1)OC1CCCCC1,-207.4,97.0*,-3.1,-2.0,0.5,x
COc1ccc(N2CCN(C(=O)c3cc(-c4ccc(F)cc4)[nH]c3C)CC2)cc1,31.7,5.4,3.4,13.1,7.0,4.0
O=C(Nc1ccc(Cl)cc1)N(Cc1cccnc1)Cc1ccco1,-5.5,-4.1,1.9,5.8,60.9*,-1.3
C/C(=C/CCC(C)[C@H]1CC[C@@]2(C)C3=C(CC[C@]12C)[C@@]1(C)CCC(=O)C(C)(C)[C@@H]1CC3)C(=O)O (stereo not given in full),x,-7.1,7.8,104.6*,11.6,0.9
CCOC(=O)C1=CC[C@H]2c3c(c4ccccc4n3C)C[C@H]1N2C,7.5,x,11.5,x,x,-12.7
CCN(CC)S(=O)(=O)c1cc(C(=O)OC(C)C(=O)NCc2ccco2)ccc1C (stereo not given),-11.5,x,14.7,x,x,10.4
CCN1CCN(S(=O)(=O)c2ccc(Cl)c(C(=O)N(C)Cc3ccco3)c2)CC1,-3.6,x,x,x,x,x
CC1CC(C)CN(CCCNC(=O)CCC(=O)N2CC(C)Oc3ccccc32)C1 (stereo not given),13.9,18.3,x,2.6,-7.9,0.3
CCOc1ccccc1NC(=O)C(NCC1CCCCC1)c1ccccc1 (stereo not given),29.9,0.2,24.3,54.9*,27.5,1.7
Cc1cccc(Nc2nc(N)c([N+](=O)[O-])c(N3CC(C)CC(C)C3)n2)c1 (stereo not given),24.7,2.5,104.6*,23.8,19.4,u
Cn1nc(C(F)(F)F)c(C#N)c1N1CCN(c2ccccc2)CC1,40.8,-26.2,0.2,-3.0,1.7,-12.2
COC(=O)c1c(NC(=O)/C=C/c2ccc3c(c2)OCO3)sc(C)c1C,4.1,4.3,103.2*,-9.1,-5.2,-4.8
COc1ccc(NC(=O)CSc2nnc(CC(=O)Nc3ccc(F)cc3)n2C)cc1,22.3,1.8,-7.4,-2.9,10.1,2.4
O=C(NN1C(=O)NC2(CCCCC2)C1=O)c1cccs1,-3.1,x,0.0,x,x,-1.7
CCC(Sc1nc2ccncc2[nH]1)C(=O)Nc1ccc(C)c(Cl)c1 (stereo not given),-4.4,27.4,0.3,2.1,61.9*,0.1
CCC(=O)c1cn([C@H](CCC(OC)OC)CC(=O)OC(C)(C)C)cc1CC,10.4,-0.4,-2.1,-2.9,-13.8,-9.0
O=c1cc(-c2ccccc2)[nH]c2ccc(F)cc12,x,1.6,-1.2,-4.2,-2.8,19.0
CCC(CC)c1nn2c(N)c(/C=C3\C(C)=Nc4ccccc43)c(=O)nc2s1,5.7,40.9,13.2,62.4*,-13.5,-1.6
CN(C)CCCn1c(SCC(=O)N2c3ccccc3Sc3ccccc32)nc2ccccc2c1=O,x,-1.0,30.1,10.9,58.0*,-0.5
COc1ccc(-c2cc3ccccc3[nH]2)cc1,-123.7,32.3,2.7,-0.9,4.1,-0.5
O=C(Cc1ccc2c(c1)OCO2)NN=Cc1ccc([N+](=O)[O-])o1,13.0,x,-0.5,x,x,41.0
O=C(N/N=C/c1cc([N+](=O)[O-])ccc1O)c1ccncc1,15.8,1.0,-3.2,92.1*,-1.9,-1.0
